Results taken from ChEMBL document CHEMBL1147795, “cis-2,5-dicyanopyrrolidine inhibitors of dipeptidyl peptidase IV: synthesis and in vitro, in vivo, and X-ray crystallographic characterization” (J Med Chem, 2006).
One block for each molecule: values may come before it. The source made the active and inactive calls. No cut-off for these calls is given here.

Columns and labels:
Dipeptidyl peptidase 4 = Dipeptidyl peptidase 4 (Homo sapiens, UniProt P27487); experiment: Inhibition of human recombinant DPP4
[1] = Solubility in phosphate buffered saline at pH 6.5; format: physicochemical
In short: (§1)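 Solubility of the mono-hydrochloride salt measured in PBS pH 6.5 and in unbuffered water; final pH of the water solution 2.0.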

[2] = Solubility in unbuffered water; format: physicochemical; in short: as §1
[3] = Volume of distribution in Sprague-Dawley rat; format: ADME, organism-based; settings: in vivo, read-out: Vdss
In short: (§2)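 Male Sprague-Dawley rats (200-250 g), jugular vein cannulated. IV bolus 1.0 mg/kg in sterile saline; oral gavage 5.0 mg/kg in 0.5% methylcellulose. Blood sampled 0 to 24 h into lithium heparin, plasma frozen at -70 °C, compound quantified by LC/MS/MS after acetonitrile protein precipitation (standard curve 1.0-2000 ng/mL).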

[4] = Volume of distribution in Beagle dog; format: ADME, organism-based, Canis lupus familiaris; settings: in vivo, read-out: Vdss
In short: (§3)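 Dog and monkey PK: oral dosing at 1 mg kg^-1 in sterile water, intravenous at 1 mg kg^-1 in sterile saline.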

[5] = Volume of distribution in cynomolgus monkey; format: ADME, organism-based, Macaca fascicularis; settings: in vivo, read-out: Vdss; in short: as §3
Rattus norvegicus [6] = species: Rattus norvegicus; experiment: AUC (0-infinity) in Sprague-Dawley rat; format: ADME, organism-based, Plasma; set-up: time infinity; settings: in vivo; in short: as §2
[7] = Tmax in cynomolgus monkey; format: ADME, organism-based, Macaca fascicularis; settings: in vivo; in short: as §3
[8] = Percent of unbound ligand in human plasma; format: ADME
[9] = Tmax in Sprague-Dawley rat; format: ADME, organism-based; settings: in vivo; in short: as §2
[10] = Half life in Beagle dog at 1 mg/kg, iv; format: ADME, organism-based, Canis lupus familiaris; set-up: dose 1 mg/kg, route intravenous; settings: in vivo; in short: as §3
Canis familiaris [11] = species: Canis familiaris; experiment: Hepatic clearance in Beagle dog; format: ADME, organism-based, Canis lupus familiaris, Liver; settings: in vivo; in short: as §3
[12] = Percent of unbound ligand in Sprague-Dawley rat plasma; format: ADME, cell-free
[13] = Bioavailability in Sprague-Dawley rat; format: ADME, organism-based; settings: in vivo; in short: as §2
[14] = Tmax in Beagle dog; format: ADME, organism-based, Canis lupus familiaris; settings: in vivo; in short: as §3
[15] = Half life in Sprague-Dawley rat at 1 mg/kg, iv; format: ADME, organism-based; set-up: dose 1 mg/kg, route intravenous; settings: in vivo; in short: as §2
[16] = Percent of unbound ligand in Beagle dog plasma; format: ADME, cell-free, Canis lupus familiaris
Cynomolgus monkey = experiment: Hepatic clearance in cynomolgus monkey; format: ADME, organism-based, Macaca fascicularis, Liver; settings: in vivo; in short: as §3
Rattus norvegicus [17] = species: Rattus norvegicus; experiment: Hepatic clearance in Sprague-Dawley rat; format: ADME, organism-based, Liver; settings: in vivo; in short: as §2
Rattus norvegicus [18] = species: Rattus norvegicus; experiment: Cmax in Sprague-Dawley rat; format: ADME, organism-based; settings: in vivo; in short: as §2
[19] = Half life in cynomolgus monkey at 1 mg/kg, iv; format: ADME, organism-based, Macaca fascicularis; set-up: dose 1 mg/kg, route intravenous; settings: in vivo; in short: as §3
[20] = Half life in Beagle dog at 1 mg/kg, po; format: ADME, organism-based, Canis lupus familiaris; set-up: dose 1 mg/kg, route oral; settings: in vivo; in short: as §3
[21] = Half life in cynomolgus monkey at 1 mg/kg, po; format: ADME, organism-based, Macaca fascicularis; set-up: dose 1 mg/kg, route oral; settings: in vivo; in short: as §3
Rhesus monkey = experiment: Increase in thiocyanate ion in monkey plasma at 3 mg/kg, po after 24 hrs; format: ADME, organism-based; set-up: dose 3 mg/kg, route oral; settings: in vivo
In short: (§4)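 Stored plasma from earlier oral dosing (rat 15 mg kg^-1, dog and monkey 3 mg kg^-1) analysed for thiocyanate through 24 h, compared with the t = 0 sample.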

Canis familiaris [22] = experiment: Increase in thiocyanate ion in dog plasma at 3 mg/kg, po after 24 hrs; format: ADME, organism-based, Canis lupus familiaris; set-up: dose 3 mg/kg, route oral; settings: in vivo; in short: as §4
[23] = Half life in Sprague-Dawley rat at 5 mg/kg, po; format: ADME, organism-based; set-up: dose 5 mg/kg, route oral; settings: in vivo; in short: as §2
Rattus norvegicus [24] = experiment: Increase in thiocyanate ion in rat plasma at 15 mg/kg, po after 24 hrs; format: ADME, organism-based; set-up: dose 15 mg/kg, route oral; settings: in vivo; in short: as §4
[25] = Bioavailability in cynomolgus monkey; format: ADME, organism-based, Macaca fascicularis; settings: in vivo; in short: as §3
[26] = Percent of unbound ligand in cynomolgus monkey plasma; format: ADME, cell-free, Macaca fascicularis
[27] = Bioavailability in Beagle dog; format: ADME, organism-based, Canis lupus familiaris; settings: in vivo; in short: as §3
[28] = molecular target: Dipeptidyl peptidase 4 (Mus musculus) (UniProt P28843); experiment: Lowering of glucose level in diabetic KK/H1J mouse at 5 mg/kg, po; format: functional, organism-based; set-up: dose 5 mg/kg
In short: (§5)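 Diabetic KK/H1J mice fasted overnight, 10 per group, dosed orally in 0.5% methylcellulose. Glucose given orally at t = 15 min; plasma glucose at t = 45 min.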

[29] = molecular target: Dipeptidyl peptidase 4 (Mus musculus) (UniProt P28843); experiment: Increase in plasma GLP1 level in KK mouse at 5 mg/kg, po after 2 hrs; format: functional, organism-based; set-up: dose 5 mg/kg
In short: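 Fed KK mice dosed 5 mg kg^-1 orally at t = 0. Blood sampled at intervals over 2 h for plasma GLP-1 and DPP-IV activity.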

[30] = molecular target: Dipeptidyl peptidase 4 (Mus musculus) (UniProt P28843); experiment: Lowering of glucose level in diabetic KK/H1J mouse at 10 mg/kg, po; format: functional, organism-based; set-up: dose 10 mg/kg; in short: as §5
[31] = molecular target: Dipeptidyl peptidase 4 (Mus musculus) (UniProt P28843); experiment: Lowering of glucose level in diabetic KK/H1J mouse at 0.3 mg/kg, po; format: functional, organism-based; set-up: dose 0.3 mg/kg
In short: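 Overnight-fasted diabetic KK/H1J mice, 10 per group, given compound orally in 0.5% methylcellulose (0.2 mL per mouse), then an oral glucose challenge at t = 15 min. Retro-orbital bleeds were taken at 0, 15 and 45 min for plasma glucose. […] Scored significant or nonsignificant.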

[32] = molecular target: Dipeptidyl peptidase 4 (Mus musculus) (UniProt P28843); experiment: Lowering of glucose level in diabetic KK/H1J mouse at 2.5 mg/kg, po; format: functional, organism-based; set-up: dose 2.5 mg/kg; in short: as §5
[33] = molecular target: Dipeptidyl peptidase 4 (Mus musculus) (UniProt P28843); experiment: Lowering of glucose level in diabetic KK/H1J mouse at 3 mg/kg, po; format: functional, organism-based; set-up: dose 3 mg/kg; in short: as §5

Dipeptidyl peptidase 4, sequence (P27487 whole entry): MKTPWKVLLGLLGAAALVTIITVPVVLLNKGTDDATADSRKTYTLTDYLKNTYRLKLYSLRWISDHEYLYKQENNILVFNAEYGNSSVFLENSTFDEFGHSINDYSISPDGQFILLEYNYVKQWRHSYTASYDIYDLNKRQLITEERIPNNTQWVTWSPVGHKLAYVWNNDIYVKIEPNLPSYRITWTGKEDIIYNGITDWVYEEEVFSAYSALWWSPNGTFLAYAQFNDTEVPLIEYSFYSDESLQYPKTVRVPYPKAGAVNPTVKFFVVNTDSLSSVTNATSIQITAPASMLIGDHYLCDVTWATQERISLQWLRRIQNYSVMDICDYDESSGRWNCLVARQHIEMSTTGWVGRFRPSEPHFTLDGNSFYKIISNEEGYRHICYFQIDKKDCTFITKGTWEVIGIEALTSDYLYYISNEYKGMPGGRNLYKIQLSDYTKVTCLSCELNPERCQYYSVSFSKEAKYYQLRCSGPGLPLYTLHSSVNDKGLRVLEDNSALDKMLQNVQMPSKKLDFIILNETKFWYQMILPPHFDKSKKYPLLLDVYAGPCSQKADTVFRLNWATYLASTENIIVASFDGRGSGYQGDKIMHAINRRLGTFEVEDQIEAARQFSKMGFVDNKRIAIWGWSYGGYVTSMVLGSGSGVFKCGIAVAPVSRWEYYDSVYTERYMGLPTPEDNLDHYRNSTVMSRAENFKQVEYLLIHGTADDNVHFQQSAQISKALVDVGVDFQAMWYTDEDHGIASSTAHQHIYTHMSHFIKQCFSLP
Dipeptidyl peptidase 4 (Mus musculus), sequence (P28843 whole entry, looked up): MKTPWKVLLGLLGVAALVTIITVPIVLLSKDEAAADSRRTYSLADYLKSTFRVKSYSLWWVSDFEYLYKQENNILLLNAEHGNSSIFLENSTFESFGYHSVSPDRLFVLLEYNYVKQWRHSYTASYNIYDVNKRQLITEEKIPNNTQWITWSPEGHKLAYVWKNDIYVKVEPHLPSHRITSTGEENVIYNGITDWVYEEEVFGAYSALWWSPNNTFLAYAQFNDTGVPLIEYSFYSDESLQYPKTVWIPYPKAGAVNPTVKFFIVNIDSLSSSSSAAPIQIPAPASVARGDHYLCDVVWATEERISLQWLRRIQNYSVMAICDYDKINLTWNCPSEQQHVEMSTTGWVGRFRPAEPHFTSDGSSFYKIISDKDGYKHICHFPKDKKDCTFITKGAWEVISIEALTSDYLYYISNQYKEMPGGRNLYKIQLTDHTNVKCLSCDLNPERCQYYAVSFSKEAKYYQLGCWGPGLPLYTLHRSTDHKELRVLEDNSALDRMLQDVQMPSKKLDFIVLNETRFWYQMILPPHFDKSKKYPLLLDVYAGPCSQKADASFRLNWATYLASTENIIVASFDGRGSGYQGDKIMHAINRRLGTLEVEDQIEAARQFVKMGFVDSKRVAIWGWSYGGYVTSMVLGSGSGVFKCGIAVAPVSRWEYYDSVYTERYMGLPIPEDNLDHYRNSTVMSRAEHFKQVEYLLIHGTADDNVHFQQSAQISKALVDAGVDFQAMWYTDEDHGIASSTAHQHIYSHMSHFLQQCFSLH

Structure (SMILES): N#C[C@@H]1C[C@H](O)CN1C(=O)CNC12CC3CC(CC(C3)C1)C2
IC50 (Dipeptidyl peptidase 4): > 30 µM

Structure (SMILES): Cl.N#C[C@@H]1CC[C@H](C#N)N1C(=O)CNC1(CO)CCCC1
solubility [1]: > 76 mg/mL | solubility [2]: 200 mg/mL

Structure (SMILES): N#C[C@@H]1CC[C@H](c2ccccc2)N1C(=O)CNC1(CO)CCCC1
IC50 (Dipeptidyl peptidase 4): > 30 µM

Structure (SMILES): N#C[C@@H]1CC[C@H](C#N)N1C(=O)CNC1(CO)CCCC1 [listing 1 of 2 here]
Vd [3]: 1.4 L/kg | Vd [4]: 1.3 L/kg | Vd [5]: 1.7 L/kg | AUC (Rattus norvegicus [6]): Dose-dependent effect | Tmax [7]: ≤ 60 min | fraction unbound [8]: 0.77 | Tmax [9]: ≤ 60 min | half-life [10]: 48 min | CL (Canis familiaris [11]): 22 mL/min/kg | fraction unbound [12]: 1 | bioavailability [13]: 77% | Tmax [14]: ≤ 60 min | half-life [15]: 18 min | fraction unbound [16]: 1 | CL (Cynomolgus monkey): 42 mL/min/kg | CL (Rattus norvegicus [17]): 70 mL/min/kg | Cmax (Rattus norvegicus [18]): Dose-dependent effect | half-life [19]: 36 min | half-life [20]: 318 min | half-life [21]: 144 min | Activity (Rhesus monkey): Not Active | Activity (Canis familiaris [22]): Not Active | half-life [23]: 162 min | Activity (Rattus norvegicus [24]): Not Active | bioavailability [25]: 42% | fraction unbound [26]: 0.84 | bioavailability [27]: 93%

Structure (SMILES): N#C[C@@H]1CC[C@H](C#N)N1C(=O)CNC1(CO)CCCC1 [listing 2 of 2 here]
Activity [29]: Active | Activity [30]: 67% | Activity [31]: 46% | Activity [32]: 59%

Structure (SMILES): C[C@H]1CC[C@@H](C#N)N1C(=O)CNC12CC3CC(CC(C3)C1)C2
IC50 (Dipeptidyl peptidase 4): > 30 µM

Structure (SMILES): CC1(NCC(=O)N2[C@H](C#N)CC[C@@H]2C#N)COC(C)(C)OC1
IC50 (Dipeptidyl peptidase 4): > 3 µM

Structure (SMILES): CCC1(NCC(=O)N2[C@H](C#N)CC[C@@H]2C#N)CCCCC1
IC50 (Dipeptidyl peptidase 4): > 3 µM

Structure (SMILES): N#C[C@@H]1CC[C@H](C#N)N1C(=O)CNC12CC3CC(CC(C3)C1)C2
Vd [3]: 3.1 L/kg | Activity [33]: 55% | half-life [15]: 36 min | CL (Rattus norvegicus [17]): 80 mL/min/kg

Structure (SMILES): COC(=O)C1(NCC(=O)N2[C@H](C#N)CC[C@@H]2C#N)CCCC1
IC50 (Dipeptidyl peptidase 4): > 3 µM

Structure (SMILES): N[C@H](C(=O)N1CC(F)(F)C(F)(F)C1)C1CCCCC1
Activity [30]: 57%

Structure (SMILES): CCC(C)(C)C1CCC(C)(NCC(=O)N2[C@H](C#N)CC[C@@H]2C#N)C1 (stereo partly drawn)
IC50 (Dipeptidyl peptidase 4): > 3 µM

Structure (SMILES): CCC(C)(CC)NCC(=O)N1[C@H](C#N)CC[C@@H]1C#N
IC50 (Dipeptidyl peptidase 4): > 3 µM

Continued, values first:

IC50 (Dipeptidyl peptidase 4): > 3 µM
Structure (SMILES): C#CC1(NCC(=O)N2[C@H](C#N)CC[C@@H]2C#N)CCCCC1

IC50 (Dipeptidyl peptidase 4): > 3 µM
Structure (SMILES): N#C[C@@H]1CC[C@H](C#N)N1C(=O)CNC1(Cc2ccccc2)CCCCC1

IC50 (Dipeptidyl peptidase 4): > 3 µM
Structure (SMILES): CC(C)(C)C(C)(C)NCC(=O)N1[C@H](C#N)CC[C@@H]1C#N

IC50 (Dipeptidyl peptidase 4): > 3 µM
Structure (SMILES): CC(C)C(C)(C)NCC(=O)N1[C@H](C#N)CC[C@@H]1C#N

IC50 (Dipeptidyl peptidase 4): > 3 µM
Structure (SMILES): CCC(C)(C)NCC(=O)N1[C@H](C#N)CC[C@@H]1C#N

IC50 (Dipeptidyl peptidase 4): 0.072 µM | Activity [28]: 62%
Structure (SMILES): N#C[C@@H]1CC[C@H](C#N)N1C(=O)CNC12CC3CC(CC1C3)C2

IC50 (Dipeptidyl peptidase 4): > 3 µM
Structure (SMILES): N#C[C@@H]1CC[C@H](C#N)N1C(=O)CNC1(CCCO)CCCCC1

IC50 (Dipeptidyl peptidase 4): > 3 µM
Structure (SMILES): CNC(=O)C1(NCC(=O)N2[C@H](C#N)CC[C@@H]2C#N)CCCC1

IC50 (Dipeptidyl peptidase 4): > 3 µM
Structure (SMILES): N#C[C@@H]1CC[C@H](C#N)N1C(=O)CNC12CC3(F)CC(F)(CC(F)(C3)C1)C2

Activity [30]: 16% | IC50 (Dipeptidyl peptidase 4): 0.091 µM
Structure (SMILES): CCCCOCC1(NCC(=O)N2[C@H](C#N)CC[C@@H]2C#N)CCCC1

Vd [3]: 2.7 L/kg | Activity [33]: 45% | bioavailability [13]: 42% | half-life [15]: 24 min | CL (Rattus norvegicus [17]): 130 mL/min/kg | IC50 (Dipeptidyl peptidase 4): 0.074 µM | half-life [23]: 84 min
Structure (SMILES): N#C[C@@H]1CC[C@H](C#N)N1C(=O)CNC12CC3CC(CC(O)(C3)C1)C2

IC50 (Dipeptidyl peptidase 4): > 3 µM
Structure (SMILES): N#C[C@@H]1CC[C@H](C#N)N1C(=O)CNC1(CCO)CCCC1

IC50 (Dipeptidyl peptidase 4): > 3 µM
Structure (SMILES): C[C@@H]1CC(C)(NCC(=O)N2[C@H](C#N)CC[C@@H]2C#N)C[C@@H]1C (stereo partly drawn)

IC50 (Dipeptidyl peptidase 4): > 3 µM
Structure (SMILES): CC1(C)CCCC1(C)NCC(=O)N1[C@H](C#N)CC[C@@H]1C#N (stereo partly drawn)

IC50 (Dipeptidyl peptidase 4): > 3 µM
Structure (SMILES): CC1(NCC(=O)N2[C@H](C#N)CC[C@@H]2C#N)CCSC1 (stereo partly drawn)

Vd [3]: 1.6 L/kg | bioavailability [13]: 48% | half-life [15]: 12 min | Activity [30]: 74% | CL (Rattus norvegicus [17]): 98 mL/min/kg | IC50 (Dipeptidyl peptidase 4): 0.084 µM | half-life [23]: 38.4 min
Structure (SMILES): COCC1(NCC(=O)N2[C@H](C#N)CC[C@@H]2C#N)CCCC1

Activity [30]: 79% | IC50 (Dipeptidyl peptidase 4): 0.064 µM
Structure (SMILES): CCOCC1(NCC(=O)N2[C@H](C#N)CC[C@@H]2C#N)CCCC1
